Series [1] is described as follows: Therapeutic index, ratio of IC50 for human H9 cells to EC50 for HIV1 3B. Type of series: cell-based. Conditions: read-out: TI; call rule not given here. Summed up: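 Mock-infected H9 cells were run in parallel under the same conditions, and toxicity was measured by XTT. IC50 is the concentration toxic to 50% of the cells. TI = IC50/EC50, where EC50 is 50% suppression of HIV-1 IIIB replication measured by day-6 p24 antigen capture.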

Series [2] concerns Human immunodeficiency virus 1. In words: Antiviral activity against HIV1 IIIB infected in human H9 cells after 6 days by p24 antigen capture assay. Conditions: Human immunodeficiency virus 1, H9, 144 h.
Series [3] has as its target Human immunodeficiency virus type 1 reverse transcriptase (Human immunodeficiency virus 1, UniProt Q72547). In words: Inhibition of HIV1 DH012 reverse transcriptase by roche colorimetric assay. In short, it runs like this: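 HIV-1 DH012 RT activity was measured across a range of test-compound concentrations using a colorimetric RT kit run per the manufacturer's protocol; IC50 taken as the inhibitory concentration.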

For series [4], the system named is Human immunodeficiency virus 1. In words: Antiviral activity against HIV1 3B infected in human H9 cells assessed as inhibition of viral replication at up to 100 ug/mL after 6 hrs by p24 antigen based assay. Format: functional, organism-based. Conditions: in the assay text read “after 6 days” for “after 6 hrs”. In short, it runs like this:
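H9 human T cells (3 × 10^5 cells/mL) infected with HIV-1 IIIB at 125 TCID50. Compounds dissolved in DMSO and screened at final 100, 20, 4 and 0.8 μg/mL, with further dilutions for actives. Medium was replaced on days 1 and 4 post-infection. On day 6 the supernatant p24 antigen was measured by capture assay. EC50 is the concentration suppressing replication by 50%.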

Bounds are passed on as bounds.

With `Cc1cc(=O)oc2c3c(ccc12)O[C@@H](C)[C@H](OC(=O)[C@]12CC[C@](C)(C(=O)O1)C2(C)C)[C@@H]3OC(=O)[C@]12CC[C@](C)(C(=O)O1)C2(C)C`, the selectivity ratio in series [1] is above 706. In series [2], this compound yielded an EC50 below 40 nM. This compound registered an IC50 in series [3] of 6700 nM. Take `Cc1cc(=O)oc2c3c(ccc12)O[C@H](C)[C@@H](OC(=O)[C@]12CC[C@](C)(C(=O)O1)C2(C)C)[C@H]3OC(=O)[C@]12CC[C@](C)(C(=O)O1)C2(C)C`: the selectivity ratio in series [1] worked out at 17.8. This compound gave an EC50 in series [2] of 2260 nM. Consider `Cc1cc(=O)oc2c3c(ccc12)O[C@H](C)[C@H](OC(=O)[C@]12CC[C@](C)(C(=O)O1)C2(C)C)[C@@H]3OC(=O)[C@]12CC[C@](C)(C(=O)O1)C2(C)C`, for which, in series [4], the EC50 entry is on record as “Not Active”. Take `Cc1cc(=O)oc2c3c(ccc12)S[C@@H](C)[C@@H](OC(=O)[C@]12CC[C@](C)(C(=O)O1)C2(C)C)[C@H]3OC(=O)[C@]12CC[C@](C)(C(=O)O1)C2(C)C`: the selectivity ratio in series [1] was above 1000. The EC50 in series [2] is below 39 nM. For the compound `Cc1cc(=O)oc2c3c(ccc12)S[C@H](C)[C@@H](OC(=O)[C@]12CC[C@](C)(C(=O)O1)C2(C)C)[C@H]3OC(=O)[C@]12CC[C@](C)(C(=O)O1)C2(C)C`, the EC50 result in series [4] is given as “Not Active”. As to `Cc1cc(=O)oc2c3c(ccc12)S[C@H](C)[C@H](OC(=O)[C@]12CC[C@](C)(C(=O)O1)C2(C)C)[C@@H]3OC(=O)[C@]12CC[C@](C)(C(=O)O1)C2(C)C`, in series [1], the selectivity ratio turned out to be 31.1. Besides, a half-maximal effect in series [2] (EC50) was put at 1260 nM. For the compound `Cc1cc(=O)oc2c3c(ccc12)[S+]([O-])[C@@H](C)C(OC(=O)C12CCC(C)(C(=O)O1)C2(C)C)C3OC(=O)C12CCC(C)(C(=O)O1)C2(C)C` (some centres undefined), the EC50 entry in series [4] is on record as “Not Active”. Turning to `Cc1cc(=O)oc2c3c(ccc12)[S+]([O-])[C@H](C)[C@H](OC(=O)[C@]12CC[C@](C)(C(=O)O1)C2(C)C)[C@@H]3OC(=O)[C@]12CC[C@](C)(C(=O)O1)C2(C)C` (some centres undefined), the selectivity ratio in series [1] turned out to be 1.57. For the same compound, in series [2], a half-maximal effect (EC50) was put at 24400 nM. The like results for `Cc1cc(=O)oc2c3c(ccc12)S(=O)(=O)[C@@H](C)C(OC(=O)C12CCC(C)(C(=O)O1)C2(C)C)C3OC(=O)C12CCC(C)(C(=O)O1)C2(C)C` (some centres undefined) were, in that order, 11.1 and 3370 nM. Turning to `Cc1cc(=O)oc2c3c(ccc12)OC(C)(C)[C@H](OC(=O)[C@]12CC[C@](C)(C(=O)O1)C2(C)C)[C@@H]3OC(=O)[C@]12CC[C@](C)(C(=O)O1)C2(C)C`, the selectivity ratio in series [1] was 301. In series [2], this compound registered an EC50 of 126 nM. In addition, the IC50 in series [3] stood at 10400 nM.

In the case of `Cc1cc(=O)oc2c3c(ccc12)OC[C@H](OC(=O)[C@]12CC[C@](C)(C(=O)O1)C2(C)C)[C@@H]3OC(=O)[C@]12CC[C@](C)(C(=O)O1)C2(C)C`, the selectivity ratio in series [1] is 2.54. Moreover, it took 16200 nM to reach a half-maximal effect in series [2] (EC50). Taken in the same sequence, the figures for `Cc1cc(=O)oc2c3c(ccc12)SC[C@H](OC(=O)[C@]12CC[C@](C)(C(=O)O1)C2(C)C)[C@@H]3OC(=O)[C@]12CC[C@](C)(C(=O)O1)C2(C)C` were 40.6 and 990 nM. On to `Cc1cn([C@H]2C[C@H](N=[N+]=[N-])[C@@H](CO)O2)c(=O)[nH]c1=O` [ZIDOVUDINE], for which, in series [2], a half-maximal effect (EC50) was put at 10 nM.

Broadly, the EC50 is the midpoint of the concentration-response curve. One may read the IC50 as the midpoint of a concentration-inhibition curve. Low values mean greater potency in that assay, high ones weaker potency in that assay.

For the origin of these results see ChEMBL document CHEMBL1250555, “Anti-AIDS agents 84. Synthesis and anti-human immunodeficiency virus (HIV) activity of 2'-monomethyl-4-methyl- and 1'-thia-4-methyl-(3'R,4'R)-3',4'-di-O-(S)-camphanoyl-(+)-cis-khellactone (DCK) analogs” (Bioorg Med Chem, 2010).
